According to the EternaBench riboswitch data:

Columns and labels:
MS2 coat protein [1] = assay: apparent Kd, MS2 coat protein; higher = weaker binding; RNA-MaP array; theophylline 2 mM where present
How it was run: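 Apparent Kd: the median of filtered binding-curve fits from single clusters. Designs were transcribed on Illumina sequencing-chip clusters by stalled E. coli RNA polymerase and titrated with SNAP-549-labelled MS2 coat protein from 0.7 or 1.5 nM, doubling to 3 µM, in 100 mM Tris-HCl pH 7.5, 80 mM KCl, 4 mM MgCl2, BSA, DTT, yeast tRNA and Tween-20. Each series ran without and then with constant ligand, and green signal was normalised to red-channel RNA signal and control-cluster median Fmax.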

MS2 coat protein [2] = assay: apparent Kd, MS2 coat protein; higher = weaker binding; RNA-MaP array
How it was run: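 Incubations were done at room temperature with fluorescently labeled MS2 coat protein at 1.5 nM to 3 μM and designed RNAs transcribed on an Illumina sequencing chip from sequenced DNA templates, with or without input ligand. Apparent Kd is the median of binding curves fitted for each cluster. Designs with fewer than 10 measured clusters were excluded.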

[3] = designed as: ON switch for theophylline, no ligand
[4] = ligand present: theophylline, designed as: ON switch for theophylline
[5] = designed as: OFF switch for theophylline, no ligand
[6] = ligand present: theophylline, designed as: OFF switch for theophylline
[7] = designed as: OFF switch for flavin mononucleotide, no ligand
[8] = ligand present: flavin mononucleotide, designed as: OFF switch for flavin mononucleotide
[9] = designed as: ON switch for flavin mononucleotide, no ligand
[10] = ligand present: flavin mononucleotide, designed as: ON switch for flavin mononucleotide

Sequence	apparent Kd (MS2 coat protein [2]; [7])	apparent Kd (MS2 coat protein [2]; [8])	also measured
AAUAACAUGAGGAUCACCCAUGUAAAAGAUACCAGAGUGAUGAUCCUCCCUUGGCAGCUUAACGCUGAUUGAUUACAAUCAGCGA	–	–	apparent Kd (MS2 coat protein [1]; [3]): 57.6 nM; apparent Kd (MS2 coat protein [1]; [4]): 173 nM
AAUAACAUGAGGAUCACCCAUGUAAAAGAUACCAGAGUGAUGAUCCUCCCUUGGCAGCUUAAUAACGCUAUUGGAAACAAUAGCG	–	–	apparent Kd (MS2 coat protein [1]; [3]): 78.2 nM; apparent Kd (MS2 coat protein [1]; [4]): 122 nM
ACACAUGAGGAUCACCCAUGUUCAAUAGAUACCAGUGAUACGGUGCACCCUUGGCAGCUGUUGCUGAGUGAUGGUUCCCUCGGUA	–	–	apparent Kd (MS2 coat protein [1]; [3]): 41.3 nM; apparent Kd (MS2 coat protein [1]; [4]): 65.4 nM
ACAUGAAGAACAGCGGUGGGCGCGCUCGAUACCAGUACUUUGAUAUACCCUUGGCAGCGACAUGAGGAUCACCCAUGUGAGAUGA	–	–	apparent Kd (MS2 coat protein [1]; [5]): 18.7 nM; apparent Kd (MS2 coat protein [1]; [6]): 27.2 nM
ACAUGAGGAUCACCCAUGUAAGGUCUUGAUACCAGACGAGAAGUAGUCCCUUGGCAGCAAAUACGUGAGGGUCACACAUGUGUAA	–	–	apparent Kd (MS2 coat protein [1]; [5]): 23 nM; apparent Kd (MS2 coat protein [1]; [6]): 46 nM
ACAUGAGGAUCACCCAUGUUCCUCAUUGAUACCAGUGAAUUUAGACGCCCUUGGCAGCGAGUUUAAGAAGAAGAAGUUUUUUUUU	–	–	apparent Kd (MS2 coat protein [1]; [5]): 667 nM; apparent Kd (MS2 coat protein [1]; [6]): 895 nM
ACAUGAGGAUCACCCAUGUUCCUCAUUGAUACCAGUGAAUUUAGACGCCCUUGGCAGCGAGUUUUUUUAUAAGUUUUUUUUUUUU	–	–	apparent Kd (MS2 coat protein [1]; [5]): 665 nM; apparent Kd (MS2 coat protein [1]; [6]): 1160 nM
ACAUGAGGGAUGGAUACCAGCGACAUGAGGAUCACCCAUGUAUGAGGAUCAGCCAUGUUAUGCCCUUGGCAGCCACGAACAUCAG	–	–	apparent Kd (MS2 coat protein [1]; [5]): 26.6 nM; apparent Kd (MS2 coat protein [1]; [6]): 226 nM
ACGAACUGUAGUGAUACCAGACGUACAUGAGGAUCACCCAUGUUGUAAACAUGGUGAAUAGUCCCUUGGCAGCACAGUUAGUUCG	–	–	apparent Kd (MS2 coat protein [1]; [5]): 182 nM; apparent Kd (MS2 coat protein [1]; [6]): 738 nM
UAAGAGUCGGCAGGAUAUGUCCCUUGAGCGCAGACAGAAGGGCCACUAUCUUUCACAUGAGGAUCACCCAUGUCCUCCCUGGAG	49 nM	61.6 nM	–
UAAGCACAUCAGAAGGCGCAUUAGUUGAACUUGCGAGGAUAUGAUCUGUCCUCAUCAACAUGAGGAUCACCCAUGUGUCAGCUC	37.6 nM	140 nM	–
UAAUAGAAAGGAUAUACAUAGGUUGGCUAAUGACGUUCCGAACAUGAGGAUCACCCAUGUAGAAGGUUCUGCGU	12.4 nM	29.5 nM	–
UACAAGCAAGGAUAUACAUGAGGAUCACCCAUGUGGAGAGCCAGCAAAUUCCGGAAAUGUAGAAGGUGCCACAA	34.4 nM	32.8 nM	–
UACGGUGCAGGAUAUCGAAUUUCAAACAUGAGGAUCACCCAUGUCUAAUAUGGCGACUAACGAGAAGGGCAGGAAG	16.2 nM	16 nM	–
UAGGACAUGAGGAUCACCCAUGUUGUACGGCGAGGACCGGUACGGCCGCCACUCGAGGCGUAAGUAGUAAAGAAUCUGAUUCAAU	–	–	apparent Kd (MS2 coat protein [2]; designed as: ON switch for tryptophan, no ligand): 21.4 nM; apparent Kd (MS2 coat protein [2]; ligand present: tryptophan, designed as: ON switch for tryptophan): 24.1 nM
UAGUCAUCGGCAGGAUAUUCGCUAGUAGACUAUGAAGAAGGGCCACGUACCUCACAAACAUGAGGAUCACCCAUGUAUCUGGAC	39.2 nM	29 nM	–
UAUGUACAUGAGGAUCACCCAUGUCAGGAUAUCUUCGAUUAGACCAUUAGCGCCGCGGAGAGAAGGGACGUAGA	16 nM	15.1 nM	–
UAUUGCAAUGUGAGGAUAUCUCAAGAAAAGACAAGAGAGAAGGCACAUGAGGAUCACCCAUGUUAGAAACAAAA	19.3 nM	110 nM	–
UCAGAUGUGAAGGAUAUUCCGCGAGCAGCUACGGAAGAAGGUCAAACAUGAGGAUCACCCAUGUGUCUCCCGGG	14.4 nM	22.4 nM	–
UCAUGCUGAGGAUAUACAUGAGGAUCACCCAUGUACAGAAUAAGGGAGUGCCAUCAAAGUAGAAGGCAGGACGU	14.4 nM	14.6 nM	–
UCCCGAAAGAAGAAGGGUACACCGAGCUGGUAACACAGCAAAACAUGAGGAUCACCCAUGUCUGAACAGGAUAUUCCGCGAGUA	–	–	apparent Kd (MS2 coat protein [2]; [9]): 31.9 nM; apparent Kd (MS2 coat protein [2]; [10]): 25.5 nM

Sequence	apparent Kd (MS2 coat protein [2]; [7])	apparent Kd (MS2 coat protein [2]; [8])	also measured
UCCCGACAUGAGGAUCACCCAUGUGGACAGUACACAGGAUAUUAACUCAUUACAAUAGAAUAAGAAGGGUGGUACC	–	–	apparent Kd (MS2 coat protein [2]; [9]): 69.1 nM; apparent Kd (MS2 coat protein [2]; [10]): 47.1 nM
UCCUCGUUUACAUGAGGAUCACCCAUGUGCUCGUCUAAACAUUAGGAUAUCGACCCUCUGCGCAUCGAGAAGGAAUACGGCGAG	192 nM	204 nM	–
UCGCAUUCAGGAUAUACUUAAAGGUGAACUGAUCAUAGCAAACAUGAGGAUCACCCAUGUAGAAGGGAAAUAUC	99.2 nM	72.7 nM	–
UCUAACCUAGGAUAUACAUGCCUUGCGUAGCACAUCCGUUUACAUGAGGAUCACCCAUGUAGAAGGAGGGACGG	6.55 nM	8.51 nM	–
UCUUCAAUAGUAAGGAUAUCCAUAACAACAUUCAAGGAGAAGGUACAUGAGGAUCACCCAUGUGGAGUCAAUAA	13.1 nM	19.8 nM	–
UGACUCUCUGUCAGGAUAUAACAAGCUACAGUUUAUUAGAAGGGACAUGAGGAUCACCCAUGUUGAACACCCGA	7.94 nM	7.98 nM	–
UGACUGUCGAAAGGAUAUGGUCGCACGCACACAUCAGUGUUUCACAUGAGGAUCACCCAUGUGGUCCAGAAGGUUCAUAAAUAU	–	–	apparent Kd (MS2 coat protein [2]; [9]): 197 nM; apparent Kd (MS2 coat protein [2]; [10]): 122 nM
UGAUACAUGAGGAUCACCCAUGUUGAUCCCGAGAAGUCCGUAAGAAGGACAGACACGAUGGAUCUGUAGGAUAUUACGACGGAC	182 nM	122 nM	–
UGAUUAUACUUUGAGGAUAUACUAGGACUCACAUGAGGAUCACCCAUGUGUGCGGCUAUACGAGCGUAGAAGGCAAAUACUCCGGC	–	–	apparent Kd (MS2 coat protein [2]; [9]): 9.31 nM; apparent Kd (MS2 coat protein [2]; [10]): 7.91 nM
UGCGUCGUUUAGAAGGGAGUGGCCCAACAUGAGGAUCACCCAUGUGACGCUCAGAAUGUAUUUGCUCAGGAUAUAAAUGUCUUU	162 nM	123 nM	–
UGCUGCUCGAGAGGAUAUACGAAAUGGAACAUGAGGAUCACCCAUGUAUAUCUCCACAAACAGACGUAGAAGGCACAAUAAGGA	–	–	apparent Kd (MS2 coat protein [2]; [9]): 58.2 nM; apparent Kd (MS2 coat protein [2]; [10]): 45.8 nM
UGCUUUUACGGAGGAUAUCUUUGGUCGUUAUGAAGAGAAGGCCGUCCUAACAUGAGGAUCACCCAUGUAUCUCAUUACAGUCUC	–	–	apparent Kd (MS2 coat protein [2]; [9]): 22.9 nM; apparent Kd (MS2 coat protein [2]; [10]): 16.3 nM
UGUCACUGUUUGGUUCAAUGAAGAAGAAUUCGAGGACCGGUACGGCCGCCACUCGCUAUGCAACAUGAGGAUCACCCAUGUAAAA	–	–	apparent Kd (MS2 coat protein [2]; designed as: OFF switch for tryptophan, no ligand): 15.8 nM; apparent Kd (MS2 coat protein [2]; ligand present: tryptophan, designed as: OFF switch for tryptophan): 15.3 nM
UGUCGUAAAGGAUAUACAUGAGGAUCACCCAUGUCGGCCGUUAGGCCGUAAGGUGUGCGUAGAAGGUUACAUUG	191 nM	149 nM	–
UGUGACCGCCAUUCUCGCGACAUGAGGAUCACCCAUGUUUCCAGAAGGCUCCAGGCUUGUGCUCGAGAGGAUAUGGGAAGAUUC	28.4 nM	26.5 nM	–
UUAAUUCAGUGCCACAUGAGGAUCACCCAUGUCCAUACUCAAAAGGAUAUAUGCGGUUUCUAAGUAUAGAAGGUUUGUACACGA	–	–	apparent Kd (MS2 coat protein [2]; [9]): 130 nM; apparent Kd (MS2 coat protein [2]; [10]): 89 nM
UUACAACUAAUGGAUACCAGCCGCGUGCUAGUGGUAGCAUACAUGAGGAUCACCCAUGUCGGCCCUUGGCAGCCACGCCCAUGCU	–	–	apparent Kd (MS2 coat protein [2]; [5]): 14.5 nM; apparent Kd (MS2 coat protein [2]; [6]): 21.5 nM
UUAUCGGUCUCAGGAUAUCAGUAUCACUCAUUAUGAGAAGGGAGACACUCCGGAACAUGAGGAUCACCCAUGUGGGCCUUGGGU	172 nM	103 nM	–
UUAUUCCCGGAGGAUAUCGACGUAUUUGGCGCCCGAGAAGGCCGGACAUGAGGAUCACCCAUGUCCCGUGCUCU	5.66 nM	5.82 nM	–
UUCACAGUGCAAGGAUAUGACAGUUUACAUGAGGAUCACCCAUGUUGGUCCUAUUCAGAAUGAGAUCAGAAGGUGCUAAUAUGU	18.6 nM	36.1 nM	–
UUGAAACAUGAGGAUCACCCAUGUCAGGAUAUCUUAACCCACUUACGCGAGUGUAGCCAGAGAAGGGACAGCGG	12.1 nM	17.4 nM	–
